# Experiments:
# [1] = target: T1, Tyrosine-protein phosphatase non-receptor type 1 (Homo sapiens, UniProt P18031); experiment: Inhibition of PTP1B
# T1 sequence (P18031 whole entry): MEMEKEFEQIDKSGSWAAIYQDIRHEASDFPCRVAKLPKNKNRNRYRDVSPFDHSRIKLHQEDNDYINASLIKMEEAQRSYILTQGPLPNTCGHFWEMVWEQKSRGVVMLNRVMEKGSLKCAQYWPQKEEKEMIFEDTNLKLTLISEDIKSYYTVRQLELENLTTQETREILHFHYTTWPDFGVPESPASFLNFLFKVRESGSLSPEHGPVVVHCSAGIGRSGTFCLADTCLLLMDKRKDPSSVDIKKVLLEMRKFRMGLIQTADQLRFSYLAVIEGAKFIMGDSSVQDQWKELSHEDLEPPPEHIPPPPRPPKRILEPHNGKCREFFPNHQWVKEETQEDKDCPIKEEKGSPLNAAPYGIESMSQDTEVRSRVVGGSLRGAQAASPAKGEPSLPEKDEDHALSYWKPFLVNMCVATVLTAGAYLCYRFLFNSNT
# Summary of the method: (§1)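 Fluorometric DiFMUP hydrolysis at 30 C in 50 mM Bis-Tris pH 6.0 (ionic strength 50 mM with NaCl), 1 mM DTT, 5% DMSO, 1% PEG8000. DiFMUP fixed at each PTP's Km. Initial rates read at ex 360/em 460 nm across several compound concentrations. No-enzyme control used to correct for nonenzymatic hydrolysis. HePTP was recombinant in-house; PTP1B, Shp1, CD45 and LAR were commercial recombinant enzymes.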
# [2] = target: T2, Receptor-type tyrosine-protein phosphatase C (Homo sapiens, UniProt P08575); experiment: Inhibition of CD45; summary of the method: as §1
# T2 sequence (P08575 whole entry): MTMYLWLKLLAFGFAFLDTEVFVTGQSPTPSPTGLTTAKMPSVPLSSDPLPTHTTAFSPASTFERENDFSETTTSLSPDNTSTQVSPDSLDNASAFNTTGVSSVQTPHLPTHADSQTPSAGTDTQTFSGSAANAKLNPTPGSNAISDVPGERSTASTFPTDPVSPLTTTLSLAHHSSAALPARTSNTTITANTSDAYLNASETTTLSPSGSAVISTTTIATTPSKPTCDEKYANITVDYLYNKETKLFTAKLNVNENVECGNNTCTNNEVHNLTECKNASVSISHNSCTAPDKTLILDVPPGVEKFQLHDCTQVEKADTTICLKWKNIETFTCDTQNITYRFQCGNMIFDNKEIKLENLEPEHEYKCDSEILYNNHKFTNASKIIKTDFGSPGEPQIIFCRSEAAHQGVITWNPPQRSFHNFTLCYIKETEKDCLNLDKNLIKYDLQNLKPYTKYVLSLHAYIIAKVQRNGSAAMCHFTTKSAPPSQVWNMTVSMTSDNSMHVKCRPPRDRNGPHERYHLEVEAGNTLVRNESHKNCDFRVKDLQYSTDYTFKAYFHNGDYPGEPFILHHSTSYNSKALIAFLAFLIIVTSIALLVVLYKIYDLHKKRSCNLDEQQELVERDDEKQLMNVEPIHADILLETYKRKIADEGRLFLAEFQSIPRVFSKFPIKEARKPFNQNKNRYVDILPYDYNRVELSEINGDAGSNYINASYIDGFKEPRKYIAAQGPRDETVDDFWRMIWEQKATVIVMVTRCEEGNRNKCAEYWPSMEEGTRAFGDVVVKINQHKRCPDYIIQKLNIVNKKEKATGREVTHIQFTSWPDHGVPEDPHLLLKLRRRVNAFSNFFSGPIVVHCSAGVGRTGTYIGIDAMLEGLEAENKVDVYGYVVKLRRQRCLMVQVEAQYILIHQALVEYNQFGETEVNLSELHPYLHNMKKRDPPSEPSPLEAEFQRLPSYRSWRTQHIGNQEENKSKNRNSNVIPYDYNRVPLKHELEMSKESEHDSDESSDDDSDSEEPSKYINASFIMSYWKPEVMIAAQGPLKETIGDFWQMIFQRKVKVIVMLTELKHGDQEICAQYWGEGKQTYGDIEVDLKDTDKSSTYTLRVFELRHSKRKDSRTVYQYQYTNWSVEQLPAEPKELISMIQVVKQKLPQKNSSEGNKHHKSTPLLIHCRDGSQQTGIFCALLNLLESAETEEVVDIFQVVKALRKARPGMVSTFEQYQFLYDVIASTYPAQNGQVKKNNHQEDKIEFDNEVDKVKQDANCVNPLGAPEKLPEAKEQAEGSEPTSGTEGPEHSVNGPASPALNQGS
# [3] = target: T3, Tyrosine-protein phosphatase non-receptor type 7 (Homo sapiens, UniProt P35236); experiment: Inhibition of HePTP; summary of the method: as §1
# T3 sequence (P35236 whole entry): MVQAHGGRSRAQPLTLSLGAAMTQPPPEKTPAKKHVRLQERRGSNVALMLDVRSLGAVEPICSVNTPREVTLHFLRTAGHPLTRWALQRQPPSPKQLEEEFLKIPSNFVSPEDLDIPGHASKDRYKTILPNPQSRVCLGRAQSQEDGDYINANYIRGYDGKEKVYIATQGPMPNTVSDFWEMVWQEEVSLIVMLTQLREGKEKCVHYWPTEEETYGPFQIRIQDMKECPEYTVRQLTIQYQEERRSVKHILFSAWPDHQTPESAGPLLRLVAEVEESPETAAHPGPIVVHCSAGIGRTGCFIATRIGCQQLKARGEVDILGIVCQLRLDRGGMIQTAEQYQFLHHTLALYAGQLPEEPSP
# [4] = target: Receptor-type tyrosine-protein phosphatase F (Homo sapiens, UniProt P10586); experiment: Inhibition of LAR; summary of the method: as §1
# Sequence of Receptor-type tyrosine-protein phosphatase F (P10586 whole entry): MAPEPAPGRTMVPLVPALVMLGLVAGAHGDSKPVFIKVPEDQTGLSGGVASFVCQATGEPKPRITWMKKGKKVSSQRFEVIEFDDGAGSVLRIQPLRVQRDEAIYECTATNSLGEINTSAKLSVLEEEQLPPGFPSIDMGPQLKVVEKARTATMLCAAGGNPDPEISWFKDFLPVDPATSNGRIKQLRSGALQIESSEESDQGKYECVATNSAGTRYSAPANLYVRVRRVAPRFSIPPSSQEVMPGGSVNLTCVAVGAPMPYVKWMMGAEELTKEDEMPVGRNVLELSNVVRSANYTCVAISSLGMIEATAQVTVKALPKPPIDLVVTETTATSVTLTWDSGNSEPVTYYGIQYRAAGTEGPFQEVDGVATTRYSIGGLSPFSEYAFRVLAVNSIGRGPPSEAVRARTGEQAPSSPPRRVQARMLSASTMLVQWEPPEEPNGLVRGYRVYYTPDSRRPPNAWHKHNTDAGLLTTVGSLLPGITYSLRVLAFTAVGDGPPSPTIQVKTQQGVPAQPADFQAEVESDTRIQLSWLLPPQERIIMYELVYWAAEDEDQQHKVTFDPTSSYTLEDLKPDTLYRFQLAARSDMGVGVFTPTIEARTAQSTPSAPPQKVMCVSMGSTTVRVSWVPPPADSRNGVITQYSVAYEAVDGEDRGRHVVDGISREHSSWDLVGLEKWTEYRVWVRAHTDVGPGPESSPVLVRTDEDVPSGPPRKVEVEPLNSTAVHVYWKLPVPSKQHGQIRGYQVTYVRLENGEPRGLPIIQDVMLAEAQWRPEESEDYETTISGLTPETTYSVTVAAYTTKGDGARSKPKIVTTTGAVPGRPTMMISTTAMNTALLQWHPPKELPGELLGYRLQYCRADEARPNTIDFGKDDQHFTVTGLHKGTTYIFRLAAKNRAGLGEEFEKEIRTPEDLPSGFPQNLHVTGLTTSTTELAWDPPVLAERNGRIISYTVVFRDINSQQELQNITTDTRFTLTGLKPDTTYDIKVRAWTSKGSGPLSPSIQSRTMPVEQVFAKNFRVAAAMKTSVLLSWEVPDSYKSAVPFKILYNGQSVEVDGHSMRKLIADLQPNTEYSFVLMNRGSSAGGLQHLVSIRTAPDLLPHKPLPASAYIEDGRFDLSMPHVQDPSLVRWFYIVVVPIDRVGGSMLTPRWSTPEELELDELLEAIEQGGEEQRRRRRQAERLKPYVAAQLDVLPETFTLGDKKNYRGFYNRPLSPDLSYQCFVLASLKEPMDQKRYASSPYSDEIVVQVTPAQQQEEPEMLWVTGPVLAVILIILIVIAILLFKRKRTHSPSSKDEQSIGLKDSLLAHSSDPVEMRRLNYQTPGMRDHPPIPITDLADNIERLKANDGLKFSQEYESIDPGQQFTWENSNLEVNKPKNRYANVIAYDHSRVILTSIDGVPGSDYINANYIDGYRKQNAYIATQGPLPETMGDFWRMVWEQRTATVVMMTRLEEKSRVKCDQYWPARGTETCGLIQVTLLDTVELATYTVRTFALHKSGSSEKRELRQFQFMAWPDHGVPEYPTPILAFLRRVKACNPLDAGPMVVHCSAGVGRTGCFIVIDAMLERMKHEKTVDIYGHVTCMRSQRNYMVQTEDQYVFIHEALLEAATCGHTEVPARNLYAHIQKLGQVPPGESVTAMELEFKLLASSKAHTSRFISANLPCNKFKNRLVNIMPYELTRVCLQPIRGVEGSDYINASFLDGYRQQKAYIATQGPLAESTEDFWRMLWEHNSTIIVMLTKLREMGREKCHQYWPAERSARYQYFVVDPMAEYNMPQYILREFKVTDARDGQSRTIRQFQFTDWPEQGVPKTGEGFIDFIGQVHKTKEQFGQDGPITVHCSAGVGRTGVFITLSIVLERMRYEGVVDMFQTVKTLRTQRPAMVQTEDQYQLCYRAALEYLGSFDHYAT
Compound,IC50 [1] [µM],IC50 [2] [µM],IC50 [3] [µM],IC50 [4] [µM]
Cc1ccc(-c2oc3cc(O)c(C(=O)O)cc3c2-c2cn(CCCC(=O)Nc3cccc4ccccc34)nn2)cc1,0.214,0.681,4.07,36.1
COc1ccc2nc(NC(=O)CCCn3cc(-c4c(-c5cccc(C)c5)oc5cc(O)c(C(=O)O)cc45)nn3)sc2c1,0.217,0.877,6.36,39.9
Cc1ccc(-c2oc3cc(O)c(C(=O)O)cc3c2-c2cn(CCCC(=O)Nc3ccc(Cl)c4ccccc34)nn2)cc1,0.205,1.05,3.69,23.7
COc1ccc(-c2oc3cc(O)c(C(=O)O)cc3c2-c2cn(CCCC(=O)Nc3cccc4ccccc34)nn2)cc1,0.19,0.41,3.7,25.5
COC(=O)c1cc2c(-c3cn(CCCC(=O)Nc4ccc(Cl)c5ccccc45)nn3)c(-c3ccccc3)oc2cc1O,11.5,16.2,32,44.4
